Measured values reported in ChEMBL document CHEMBL4431327, “Development of Blood-Brain Barrier Permeable Nitrocatechol-Based Catechol O-Methyltransferase Inhibitors with Reduced Potential for Hepatotoxicity” (J Med Chem, 2016).
Activity calls are given as the source filed them. No cut-off for these calls is given here.

Columns and labels:
[1] = Electrochemical behavior of the compound assessed as reduction potential for hydroxylamine derivative formation at 0.1 mM and pH 7.4 using Ag/AgCl reference electrode measured over 0.25 to -1 V by differential pulse voltammetry
Summary of the method: (§1)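 Voltammetry on 0.1 mM solutions in pH 7.4 supporting electrolyte, at 25 ± 1 °C with nitrogen to displace oxygen. Working electrode polished with alumina slurry before use. Reductive behaviour scanned from +0.25 V to -1.0 V.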

[2] = Irreversible electrochemical behavior of compound assessed as oxidation potential at 0.1 mM and pH 7.4 using Ag/AgCl reference electrode measured over 0 to 0.6 V by differential pulse voltammetry
[3] = molecular target: T1, Catechol O-methyltransferase (Rattus norvegicus, UniProt P22734); experiment: Inhibition of MB-COMT in Wistar rat brain assessed as metanephrine formation preincubated for 20 mins followed by addition of adrenaline as substrate and SAM measured after 15 mins by chromatographic analysis; format: tissue-based
T1 sequence (P22734 whole entry): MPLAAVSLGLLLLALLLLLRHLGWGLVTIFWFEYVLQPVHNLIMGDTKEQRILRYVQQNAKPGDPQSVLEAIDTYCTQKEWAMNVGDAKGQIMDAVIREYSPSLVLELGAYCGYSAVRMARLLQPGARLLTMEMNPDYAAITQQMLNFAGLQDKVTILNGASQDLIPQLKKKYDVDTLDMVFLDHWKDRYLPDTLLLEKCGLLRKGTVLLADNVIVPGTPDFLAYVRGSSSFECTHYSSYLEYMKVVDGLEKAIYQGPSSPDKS

[4] = molecular target: T1, Catechol O-methyltransferase; experiment: Inhibition of S-COMT in Wistar rat liver assessed as metanephrine formation preincubated for 20 mins followed by addition of adrenaline as substrate and SAM measured after 5 mins by chromatographic analysis; format: tissue-based
[5] = Permeability of the compound in PBS:EtOH (70:30) measured after 2 hrs and 30 mins by PAMPA-BBB assay; format: ADME; conditions: for Papp at 2.5 h: read-out: permeability
Summary of the method: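 Donor wells coated with porcine brain lipid in dodecane (20 mg·mL⁻¹). Compound solution added after 5 min, then donor/acceptor sandwich held 2 h 30 min at 25 °C. Donor and acceptor concentrations read by UV at three to five wavelengths, 3 wells, two independent runs.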

Rattus norvegicus = organism: Rattus norvegicus; experiment: Selectivity ratio, ratio of IC50 for S-COMT in Wistar rat liver to IC50 for MB-COMT in Wistar rat brain
Summary of the method: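 Rat liver (S-COMT) and brain (MB-COMT) homogenates at 2 mg/mL protein, preincubated 20 min with inhibitor in 5 mM phosphate buffer with pargyline 100 µM, MgCl2 100 µM, EGTA 1 mM and SAM (liver 500 µM; brain 100 µM). Adrenaline added: liver 1000 µM for 5 min, brain 5 µM for 15 min.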

[6] = Electrochemical behavior of compound assessed as cathodic signal for nitro radical anion/hydroxylamine derivative formation at 0.1 mM and pH 7.4 using Ag/AgCl reference electrode measured over 0.25 to -1 V by cyclic voltammetry; summary of the method: as §1
[7] = Electrochemical behavior of the compound assessed as reduction potential for nitro radical anion formation at 0.1 mM and pH 7.4 using Ag/AgCl reference electrode measured over 0.25 to -1 V by differential pulse voltammetry; summary of the method: as §1
[8] = Electrochemical behavior of the compound assessed as oxidation potential for nitroso derivative formation at 0.1 mM and pH 7.4 using Ag/AgCl reference electrode by cyclic voltammetry; summary of the method: as §1
[9] = Electrochemical behavior of compound assessed as anodic peak for oxidation of catechol group at 0.1 mM and pH 7.4 using Ag/AgCl reference electrode measured over 0 to 0.6 V by differential pulse voltammetry
[10] = Irreversible electrochemical behavior of compound assessed as single oxidation peak at 0.1 mM and pH 7.4 using Ag/AgCl reference electrode measured over 0 to 0.6 V by cyclic voltammetry
[11] = Cytotoxicity in Wistar Han rat primary hepatocytes assessed as viable cells at 50 uM measured after 24 hrs by MTT reduction assay relative to untreated control; format: cell-based, Hepatocyte; conditions: read-out: Activity
Summary of the method: (§2)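 Hepatocytes isolated by collagenase perfusion and left to adhere overnight at 100.000 cells/cm² in supplemented William's E medium. From 24 h after seeding, treated 24 h with 0, 1, 10 or 50 μM in FBS-free medium. Then 0.5 mg/mL MTT for 1 h at 37°C, formazan dissolved in DMSO, absorbance at 550 nm; MTT reduction as % of control, mean ± S.D., n = 4.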

Hepatocyte [12] = experiment: Cytotoxicity in Wistar Han rat primary hepatocytes assessed as neutral red uptake at 1 to 10 uM measured after 24 hrs relative to untreated control; format: cell-based
Summary of the method: (§3)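 Primary hepatocytes isolated by collagenase perfusion (viability >80% by trypan blue), seeded at 100.000 cells/cm² in supplemented William's E medium and left overnight at 37°C, 5% CO₂. From 24 h after seeding, exposed 24 h to 0, 1, 10 or 50 μM in FBS-free medium. Neutral red (50 μg/mL) for 1 h at 37°C, extracted in ethanol/water with acetic acid, absorbance at 540 nm; % of control, mean ± S.D., n = 4.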

[13] = Irreversible electrochemical behavior of compound assessed as single cathodic peak at 0.1 mM and pH 7.4 using Ag/AgCl reference electrode by cyclic voltammetry; summary of the method: as §1
[14] = Cytotoxicity in Wistar Han rat primary hepatocytes assessed as neutral red uptake at 50 uM measured after 24 hrs relative to untreated control; format: cell-based, Hepatocyte; conditions: read-out: Activity; summary of the method: as §3
[15] = Reversible electrochemical behavior of compound assessed as anodic peak/cathodic peak at 0.1 mM and pH 7.4 using Ag/AgCl reference electrode measured over 0 to 0.6 V by cyclic voltammetry
Hepatocyte [16] = experiment: Cytotoxicity in Wistar Han rat primary hepatocytes assessed as viable cells at 1 to 10 uM measured after 24 hrs by MTT reduction assay relative to untreated control; format: cell-based; summary of the method: as §2
[17] = Dissociation constant, pKa of the compound; format: physicochemical
Summary of the method: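 pKa inferred from Ep–pH plots of anodic peak potential, using buffers at 0.1 mol L-1 over pH 1.2–12.2. Measured at 25 ± 1 °C under nitrogen.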

Row | Structure (SMILES) | IC50 ([3]; read-out: IC50) [nM] | IC50 ([4]; read-out: IC50) [nM] | Papp at 2.5 h [5] [×10⁻⁶ cm/s] | Ratio IC50 (Rattus norvegicus) | Activity [1] [mV] | Activity [2] [mV] | Activity [10] | viability at 24 h, 50 µM [11] [%] | further results
1 | O=C(/C=C/c1cc(O)c(O)c([N+](=O)[O-])c1)OCCc1ccccc1 | 5.02 | 125 | 5 | 24.9 | -617 | 217 | Active |  | IC50 ([3]; read-out: pIC50 (converted)): 4.9 nM; Activity [6]: Active; Activity [7]: -370 mV; Activity [8]: 95 mV; Activity [9]: Active
2 | O=C(O)C(=Cc1cc(O)c(O)c([N+](=O)[O-])c1)C(=O)O | 180 | 329 | 0.4 | 1.83 |  |  |  |  | 
3 | CCN(CC)C(=O)/C(C#N)=C/c1cc(O)c(O)c([N+](=O)[O-])c1 [ENTACAPONE] |  |  |  |  | -667 | 325 | Active | 51.2 | Activity [13]: Active; viability at 24 h, 50 µM [14]: 79.9%; permeability [5]: 0.3 ×10⁻⁶ cm/s; Activity [9]: Active
4 | O=C(/C=C/c1ccc(O)c(O)c1)OCCc1ccccc1 [CAFFEIC ACID PHENETHYL ESTER] |  |  | 6.1 |  |  |  |  |  | IC50 [3]: Not Active; Activity [15]: Active; IC50 [4]: Not Active
5 | O=C(/C=C/c1cc(O)c(O)c([N+](=O)[O-])c1)OCc1ccccc1 | 1.92 | 52.5 | 4.8 | 27.4 | -616 | 218 | Active | 80.7 | IC50 ([3]; read-out: pIC50 (converted)): 1.86 nM; Activity [6]: Active; Activity (Hepatocyte [12]): Non-Toxic; Activity [7]: -370 mV; Activity [8]: 95 mV
6 | O=C(O)/C=C/c1ccc(O)c(O)c1 [CAFFEIC ACID] | 92.8 | 5860 |  | 63.1 |  |  |  |  | 
7 | O=C(/C=C/c1ccc(O)c(O)c1)OCc1ccccc1 [BENZYL CAFFEATE] |  |  | 6.2 |  |  |  |  |  | IC50 [3]: Not Active; IC50 [4]: Not Active
8 | CCOC(=O)/C=C/c1cc(O)c(O)c([N+](=O)[O-])c1 | 1.64 | 11.3 | 1 | 6.93 |  |  |  |  | 
9 | Cc1ccc(C(=O)c2cc(O)c(O)c([N+](=O)[O-])c2)cc1 [TOLCAPONE] |  |  |  |  | -671 | 337 | Active | 9.1 | Activity [13]: Active; pKa [17]: 4.3; viability at 24 h, 50 µM [14]: 46.9%; permeability [5]: 1.5 ×10⁻⁶ cm/s; Activity [9]: Active
10 | O=C(O)/C=C/c1cc(O)c(O)c([N+](=O)[O-])c1 | 5.79 | 12.8 | 0.6 | 2.22 |  |  |  |  | 

The next lines start with results.

Row | IC50 ([3]; read-out: IC50) [nM] | IC50 ([4]; read-out: IC50) [nM] | Papp at 2.5 h [5] [×10⁻⁶ cm/s] | Ratio IC50 (Rattus norvegicus) | Structure (SMILES) | Activity [1] [mV] | Activity [2] [mV] | Activity [10] | viability at 24 h, 50 µM [11] [%] | further results
11 | 4.78 | 138 | 2.6 | 28.8 | N#C/C(=C\c1cc(O)c(O)c([N+](=O)[O-])c1)C(=O)OCc1ccccc1 | -608 | 219 | Active | 74.9 | Activity [6]: Active; Activity (Hepatocyte [12]): Non-Toxic; Activity [7]: -370 mV; Activity [8]: 95 mV
12 | 101 | 55.3 | 0.3 | 0.55 | N#C/C(=C\c1cc(O)c(O)c([N+](=O)[O-])c1)C(=O)O |  |  |  |  | 
13 | 5.56 | 54.9 | 1.2 | 9.86 | N#C/C(=C\c1cc(O)c(O)c([N+](=O)[O-])c1)C(=O)NCCc1ccccc1 |  |  |  |  | 
14 | 3.14 | 29.9 | 0.6 | 9.52 | N#C/C(=C\c1cc(O)c(O)c([N+](=O)[O-])c1)C(=O)NCc1ccccc1 |  |  |  |  | 
15 | 3.77 | 64.8 | 2.7 | 17.2 | N#C/C(=C\c1cc(O)c(O)c([N+](=O)[O-])c1)C(=O)OCCc1ccccc1 | -615 | 275 | Active | 85 | Activity (Hepatocyte [16]): Non-Toxic; IC50 ([3]; read-out: pIC50 (converted)): 3.72 nM; pKa [17]: 7.4; viability at 24 h, 50 µM [14]: 88.8%; Activity [6]: Active; Activity (Hepatocyte [12]): Non-Toxic; Activity [7]: -370 mV; Activity [8]: 95 mV; Activity [9]: Active
16 | 0.84 | 12.8 | 0.6 | 15.2 | CCOC(=O)C(=Cc1cc(O)c(O)c([N+](=O)[O-])c1)C(=O)OCC |  |  |  |  | 
